The results in this text go back to ChEMBL document CHEMBL1122917, “Vinblastin-23-oyl amino acid derivatives: chemistry, physicochemical data, toxicity, and antitumor activities against P388 and L1210 leukemias” (J Med Chem, 1985).

A word on the ILS: it is the gain in survival time of treated over control animals, in per cent.

Common to all, as to format: functional
Assay [1] has as its system Mus musculus. In words: Number of survivors on 60th day at dose 55 mg/kg/day in 10 mice implanted with P388 leukemia cell line; 0/10.
Assay [2] relates to Mus musculus. In words: Number of survivors on 60th day at dose 60 mg/kg/day in 10 mice implanted with P388 leukemia cell line; 0/10. In outline:
(§1)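 Female DBA2 mice inoculated iv on day 0 with 10^4 P388 cells; single iv treatment on day 1 with drug as sulfate salt in physiological saline. Survival followed; %ILS from all deaths and survivors as (T/C × 100) − 100, maximal MST 30 days; survivors counted on days 30 and 60. Most experiments confirmed three times.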

Assay [3] deals with Mus musculus. Briefly: Percent increase in life span at dose 70 mg/kg/day in 10 mice implanted with P388 leukemia cell line. The procedure, abridged: as §1
Assay [4] concerns Mus musculus. In words: Percent increase in life span at dose 80 mg/kg/day in 10 mice implanted with P388 leukemia cell line. The procedure, abridged:
as §1

The test system of assay [5] is Mus musculus. In words: Percent increase in life span at dose 55 mg/kg/day in 10 mice implanted with P388 leukemia cell line. The procedure, abridged:
as §1

Assay [6] concerns Mus musculus. Briefly: Number of survivors on 60th day at dose 80 mg/kg/day in 10 mice implanted with P388 leukemia cell line; 0/10.
Assay [7] has as its system Mus musculus. Briefly: Percent increase in life span at dose 60 mg/kg/day in 10 mice implanted with P388 leukemia cell line. The procedure, abridged:
as §1

Assay [8] has as its system Mus musculus. Briefly: Percent increase in life span at dose 65 mg/kg/day in 10 mice implanted with P388 leukemia cell line. In outline: as §1
For assay [9], the system named is Mus musculus. In words: Number of survivors on 60th day at dose 65 mg/kg/day in 10 mice implanted with P388 leukemia cell line; 0/10.
The subject of assay [10] is Mus musculus. Briefly: Number of survivors on 60th day at dose 70 mg/kg/day in 10 mice implanted with P388 leukemia cell line; 0/10.
For assay [11], the system named is Mus musculus. Briefly: Number of survivors on 30th day at dose 55 mg/kg/day in 10 mice implanted with P388 leukemia cell line; 0/10.
Assay [12] has as its system Mus musculus. Briefly: Number of survivors on 30th day at dose 70 mg/kg/day in 10 mice implanted with P388 leukemia cell line; 0/10.
In assay [13] the test system is Mus musculus. Briefly: Number of survivors on 30th day at dose 80 mg/kg/day in 10 mice implanted with P388 leukemia cell line; 0/10.
Assay [14] has as its system Mus musculus. Briefly: Number of survivors on 30th day at dose 60 mg/kg/day in 10 mice implanted with P388 leukemia cell line; 0/10.
In assay [15] the test system is Mus musculus. In words: Number of survivors on 30th day at dose 65 mg/kg/day in 10 mice implanted with P388 leukemia cell line; 0/10.
Assay [16] has as its system Mus musculus. In words: Percent increase in life span of DBA2 mice after inoculation with L1210 leukemia intravenously at a dose of 50 mg/kg per day. The settings on record: route intravenous. The procedure, abridged: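 Female DBA2 mice inoculated iv on day 0 with 10^4 L1210 cells; drugs given iv as sulfate salts in physiological saline, mostly once on day 1. %ILS from all deaths and survivors as (T/C × 100) − 100; survivors scored on days 30 and 60.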

For assay [17], the system named is Mus musculus. In words: Number of survivors of DBA2 mice on 30th day after inoculation with L1210 leukemia cell line intravenously at a dose of 50 mg/kg/day; 0/10. The settings on record: route intravenous.
The test system of assay [18] is Mus musculus. In words: Percent increase in life span at dose 40 mg/kg/day in 10 mice implanted with P388 leukemia cell line. In outline:
as §1

In assay [19] the test system is Mus musculus. In words: Number of survivors on 60th day at dose mg/kg/day in 10 mice implanted with P388 leukemia cell line; 1/10.
Assay [20] deals with Mus musculus. Briefly: Number of survivors on 60th day at dose mg/kg/day in 10 mice implanted with P388 leukemia cell line; 2/10.
Assay [21] concerns Mus musculus. Briefly: Number of survivors on 30th day at dose 40 mg/kg/day in 10 mice implanted with P388 leukemia cell line; 1/10.
For assay [22], the system named is Mus musculus. In words: Number of survivors on 60th day at dose mg/kg/day in 10 mice implanted with P388 leukemia cell line; 7/10.
In assay [23] the test system is Mus musculus. In words: Number of survivors on 60th day at dose mg/kg/day in 10 mice implanted with P388 leukemia cell line; 5/10.
Assay [24] concerns Mus musculus. In words: Number of survivors on 30th day at dose 50 mg/kg/day in 10 mice implanted with P388 leukemia cell line; 2/10.
The subject of assay [25] is Mus musculus. In words: Number of survivors on 30th day at dose 55 mg/kg/day in 10 mice implanted with P388 leukemia cell line; 7/10.
The test system of assay [26] is Mus musculus. In words: Number of survivors of DBA2 mice on 60th day after inoculation with L1210 leukemia cell line intravenously at a dose of 50 mg/kg/day; 0/10. The settings on record: route intravenous.
Assay [27] has as its system Mus musculus. In words: Number of survivors on 30th day at dose 70 mg/kg/day in 10 mice implanted with P388 leukemia cell line; 5/10.
The test system of assay [28] is Mus musculus. In words: Number of survivors on 30th day at dose 80 mg/kg/day in 10 mice implanted with P388 leukemia cell line; 7/10.
For assay [29], the system named is Mus musculus. In words: Number of survivors on 30th day at dose 60 mg/kg/day in 10 mice implanted with P388 leukemia cell line; 5/10.
Assay [30] relates to Mus musculus. In words: Percent increase in life span at dose 50 mg/kg/day in 10 mice implanted with P388 leukemia cell line. In outline: as §1
The test system of assay [31] is Mus musculus. In words: Number of survivors on 60th day at dose mg/kg/day in 10 mice implanted with P388 leukemia cell line; 4/10.

Turning to `CCCCOC(=O)[C@H](CC(C)C)NC(=O)[C@@]1(O)[C@H](O)[C@]2(CC)C=CCN3CC[C@@]4(c5cc([C@@]6(C(=O)OC)C[C@H]7C[N@](CCc8c6[nH]c6ccccc86)C[C@](O)(CC)C7)c(OC)cc5N(C)[C@@]14C)[C@@H]32`, the Survivors in the assay on Mus musculus [1], with Mus musculus [2], with Mus musculus [6], in the assay with Mus musculus [9], with Mus musculus [10] and with Mus musculus [11] was 0 throughout. Besides, the Survivors in the assay with Mus musculus [12], in the assay on Mus musculus [13], in the assay on Mus musculus [14] and in the assay with Mus musculus [15] was 0 throughout. In the assay on Mus musculus [3], this compound showed an ILS at 70 mg/kg/day of 26.7%. In addition, the increase in life span (ILS) at 80 mg/kg/day in the assay with Mus musculus [4] worked out at 27.6%. In the assay with Mus musculus [5], this compound gave an increase in life span (ILS) at 55 mg/kg/day of 23%. The same compound registered an increase in life span (ILS) at 60 mg/kg/day with Mus musculus [7] of 26%. In the assay on Mus musculus [8], this compound displayed an ILS at 65 mg/kg/day of 13.8%.
For `CCCCOC(=O)[C@H](Cc1c[nH]c2ccccc12)NC(=O)[C@@]1(O)[C@H](O)[C@]2(CC)C=CCN3CC[C@@]4(c5cc([C@@]6(C(=O)OC)C[C@H]7C[N@](CCc8c6[nH]c6ccccc86)C[C@](O)(CC)C7)c(OC)cc5N(C)[C@@]14C)[C@@H]32`, the ILS at 50 mg/kg/day in the assay on Mus musculus [16] is 44%; in the assay with Mus musculus [30] it was 31.6%. In the assay with Mus musculus [3], the ILS at 70 mg/kg/day was 52%. The Survivors with Mus musculus [17] came to 0; in the assay on Mus musculus [19], 1; in the assay on Mus musculus [20], 2; in the assay on Mus musculus [21] it was 1; in the assay with Mus musculus [22], 7; with Mus musculus [23] it was 5. Besides, the Survivors amounted to 2 in the assay on Mus musculus [24]; 7 in the assay on Mus musculus [25]; 0 in the assay on Mus musculus [26]; 5 in the assay on Mus musculus [27]; 7 in the assay with Mus musculus [28]; 5 in the assay on Mus musculus [29]. Besides, in the assay with Mus musculus [31], the Survivors was found to be 4. For the same compound, the ILS at 80 mg/kg/day in the assay on Mus musculus [4] was greater than 216%. Also, the ILS at 40 mg/kg/day in the assay on Mus musculus [18] turned out to be 63%. Also, the increase in lifespan (ILS) at 55 mg/kg/day in the assay with Mus musculus [5] is greater than 163%. This compound also yielded an ILS at 60 mg/kg/day in the assay with Mus musculus [7] of 140%.
